Experimental data from ChEMBL document CHEMBL3259680, “Discovery and Biological Evaluation of Novel Dual EGFR/c-Met Inhibitors” (ACS Med Chem Lett, 2014).
The source made the active and inactive calls. No cut-off for these calls is given here.

How the values were obtained:
[1] = biological target: T1, Epidermal growth factor receptor (Homo sapiens, UniProt P00533); test: Inhibition of recombinant EGFR (unknown origin) using poly-GT peptide as substrate by Transcreener assay
[2] = biological target: Epidermal growth factor receptor (Homo sapiens, UniProt P00533, L858R); test: Inhibition of recombinant EGFR L858R mutant (unknown origin) using poly-GT peptide as substrate after 1 hr by Transcreener assay; assay type: protein assay
[3] = biological target: T2, Hepatocyte growth factor receptor (Homo sapiens, UniProt P08581); test: Inhibition of recombinant c-MET (unknown origin) using poly-AEKY peptide as substrate after 60 mins by ADPGlo assay
[4] = biological target: Insulin receptor (Homo sapiens, UniProt P06213); test: Inhibition of recombinant INSR (unknown origin) using fluorescent dye-labelled KKSRGDYMTMQIG peptide peptide as substrate after 1 hr by IMAP assay
[5] = system: A549; test: Cytotoxicity against human A549 cells after 48 hrs by MTT assay; assay type: functional, cell-based; conditions: A549, 48 h
[6] = Cytotoxicity against human HCC827 cells after 48 hrs by MTT assay; assay type: functional, cell-based; conditions: HCC827, 48 h
[7] = system: NCI-H1975; test: Cytotoxicity against human NCI-H1975 cells after 48 hrs by MTT assay; assay type: functional, cell-based; conditions: NCI-H1975, 48 h
[8] = system: NCI-H1993; test: Cytotoxicity against human NCI-H1993 cells after 48 hrs by MTT assay; assay type: functional, cell-based; conditions: NCI-H1993, 48 h
[9] = biological target: T2, Hepatocyte growth factor receptor; test: Inhibition of recombinant c-MET (unknown origin) using poly-AEKY peptide as substrate by ADPGlo assay; conditions: TDE = time-dependent effect
[10] = Cytotoxicity against mouse NIH/3T3 cells after 48 hrs by MTT assay; assay type: cell-based; conditions: NIH3T3, 48 h
[11] = biological target: T2, Hepatocyte growth factor receptor; test: Inhibition of c-MET (unknown origin) phosphorylation by cell-based Western blot analysis
[12] = biological target: T1, Epidermal growth factor receptor; test: Inhibition of EGFR (unknown origin) phosphorylation by cell-based Western blot analysis
[13] = system: HCC827; test: Induction of apoptosis in human HCC827 cells at 1 uM after 24 hrs using propidium iodide by flow cytometry; assay type: functional, cell-based
Summary of the method: (§1)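 Apoptosis read by flow cytometry; means ± SD of at least 3 independent experiments; unpaired 2-tailed Student's t test against DMSO-treated cells, p < 0.05.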

[14] = system: NCI-H1993; test: Induction of apoptosis in human NCI-H1993 cells at 1 uM after 24 hrs using propidium iodide by flow cytometry; assay type: functional, cell-based; summary of the method: as §1
[15] = biological target: Epithelial discoidin domain-containing receptor 1 (Homo sapiens) (UniProt Q08345); test: Inhibition of recombinant DDR1 (unknown origin) at 1 uM
Summary of the method: (§2)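 Single-point screen at 1 μM on a recombinant panel of 34 clinically relevant kinases; percent inhibition reported.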

[16] = biological target: Tyrosine-protein kinase receptor UFO (Homo sapiens) (UniProt P30530); test: Inhibition of recombinant AXL (unknown origin) at 1 uM; summary of the method: as §2
[17] = biological target: Mast/stem cell growth factor receptor Kit (Homo sapiens) (UniProt P10721); test: Inhibition of recombinant c-KIT (unknown origin) at 1 uM; summary of the method: as §2
[18] = biological target: Receptor tyrosine-protein kinase erbB-2 (Homo sapiens) (UniProt P04626); test: Inhibition of recombinant ErbB2 (unknown origin) at 1 uM; summary of the method: as §2
[19] = biological target: Proto-oncogene tyrosine-protein kinase receptor Ret (Homo sapiens) (UniProt P07949); test: Inhibition of recombinant RET (unknown origin) at 1 uM; summary of the method: as §2
[20] = biological target: Receptor-type tyrosine-protein kinase FLT3 (Homo sapiens) (UniProt P36888); test: Inhibition of recombinant FLT3 (unknown origin) at 1 uM; summary of the method: as §2
[21] = biological target: T2, Hepatocyte growth factor receptor; test: Inhibition of c-MET phosphorylation in human NCI-H1993 cells at 1 uM after 1 hr by Western blot analysis; assay type: cell-based
[22] = biological target: T1, Epidermal growth factor receptor; test: Inhibition of EGFR phosphorylation in human NCI-H1993 cells at 1 uM after 1 hr by Western blot analysis; assay type: cell-based
[23] = biological target: T2, Hepatocyte growth factor receptor; test: Inhibition of c-MET phosphorylation in human HCC827 cells at 1 uM after 1 hr by Western blot analysis; assay type: cell-based
[24] = biological target: T1, Epidermal growth factor receptor; test: Inhibition of EGFR phosphorylation in human HCC827 cells at 1 uM after 1 hr by Western blot analysis; assay type: cell-based
[25] = system: DU-145; test: Antiinvasive activity in human DU145 cells assessed as inhibition of HGF-induced cell motility preincubated for 1 hr before HGF treatment measured after 24 hrs by cell scattering assay; assay type: functional, cell-based
[26] = system: MDCK; test: Antiinvasive activity in MDCK cells assessed as inhibition of HGF-induced cell motility preincubated at 0.3 uM for 1 hr before HGF treatment measured after 48 hrs by cell scattering assay; assay type: functional, cell-based; conditions: Canis lupus familiaris
[27] = system: MDCK; test: Cytotoxicity against MDCK cells assessed as cell death at 1 uM after 48 hrs; assay type: cell-based, Canis lupus familiaris; conditions: dog
[28] = biological target: T2, Hepatocyte growth factor receptor; test: Competitive inhibition of recombinant c-MET (unknown origin) using poly-AEKY peptide as substrate by Lineweaver-Burk double reciprocal plot method
Summary of the method: (§3)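 Recombinant enzyme activity (Vmax) measured at varied ATP and inhibitor concentrations; signal shifts (ΔS) plotted as Lineweaver–Burk double reciprocal plot to assess binding mode versus ATP.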

[29] = biological target: T1, Epidermal growth factor receptor; test: Competitive inhibition of recombinant EGFR (unknown origin) using poly-GT peptide as substrate by Lineweaver-Burk double reciprocal plot method; summary of the method: as §3

IC50 [1] [µM] | IC50 [2] [µM] | IC50 [3] [µM] | IC50 [4] [µM] | inhibition [9] | SMILES | IC50 [5] [µM] | IC50 [6] [µM] | IC50 [7] [µM] | IC50 [8] [µM] | IC50 [10] [µM] | further results
1.37 | 1.97 | 1.72 | > 12.5 | tde | COc1cc2c(Oc3ccc(NS(=O)(=O)c4cccc(-c5cnn(C)c5)c4)cc3F)ccnc2cc1OCCCN1CCOCC1 | 6.44 | 5.01 | 6.91 | 5.23 | – | –
0.572 | 0.578 | 1.66 | 11.8 | tde | COc1cc2c(Oc3ccc(NS(=O)(=O)c4cc(-c5ccsc5)ccc4F)cc3F)ccnc2cc1OCCCN1CCN(C)CC1 | 4.36 | 2.82 | 4.1 | 4 | – | –
0.168 | 0.283 | 1.05 | 5.23 | tde | COc1cc2c(Oc3ccc(NS(=O)(=O)c4cccc(-c5ccoc5)c4)cc3F)ccnc2cc1OCCCN1CCN(C)CC1 | 3.65 | 2.5 | 2.96 | 2.69 | 1.76 | inhibition [11]: Active; inhibition [12]: inactive
– | – | – | – | – | C#Cc1cccc(Nc2ncnc3cc(OCCOC)c(OCCOC)cc23)c1 | – | – | – | – | – | Activity [13]: Active; Activity [14]: inactive
– | – | – | – | – | C[C@@H](Oc1cc(-c2cnn(C3CCNCC3)c2)cnc1N)c1c(Cl)ccc(F)c1Cl [CRIZOTINIB] | – | – | – | 0.061 | 0.364 | Activity [14]: inactive
0.094 | 0.31 | 0.398 | 2.87 | tde | COc1cc2c(Oc3ccc(NS(=O)(=O)c4cccc(-c5ccsc5)c4)cc3F)ccnc2cc1OCCCN1CCN(C)CC1 | 4.75 | 1.94 | 2.3 | 1.36 | 2.35 | inhibition [15]: > 70%; inhibition [16]: > 70%; inhibition [17]: > 70%; inhibition [18]: > 70%; inhibition [19]: > 70%; inhibition [20]: > 70%; inhibition [21]: Active; inhibition [22]: Active; inhibition [23]: inactive; inhibition [24]: inactive; Activity [13]: Active; Activity [14]: inactive; IC50 [25]: 1.1 µM; Activity [26]: Active; Activity [27]: Toxic; inhibition [28]: Active; inhibition [29]: Active
1.2 | 1.85 | 2.69 | > 12.5 | tde | COc1cc2c(Oc3ccc(NS(=O)(=O)c4ccc(-c5ccsc5)cc4)cc3F)ccnc2cc1OCCCN1CCN(C)CC1 | 6.78 | 4.61 | 7.71 | 5.04 | – | –
0.084 | 0.369 | 0.564 | 7.87 | tde | COc1cc2c(Oc3ccc(NS(=O)(=O)c4cccc(-c5cnn(C)c5)c4)cc3F)ccnc2cc1OCCCN1CCN(C)CC1 | 8.85 | 2.83 | 6.12 | 6.24 | 2.48 | inhibition [11]: Active; inhibition [12]: inactive
– | – | 0.007 | – | – | CCOc1ccn(-c2ccc(F)cc2)c(=O)c1C(=O)Nc1ccc(Oc2ccnc(N)c2Cl)c(F)c1 [BMS-777607] | – | – | – | 1.11 | – | IC50 [25]: 0.2 µM
1.91 | 1.9 | 2.71 | > 12.5 | tde | COc1cc2c(Oc3ccc(NS(=O)(=O)c4cccc(-c5ccco5)c4)cc3F)ccnc2cc1OCCCN1CCN(C)CC1 | – | 3.11 | 1.62 | > 10 | 3.2 | –
– | – | – | – | – | CN(C)C/C=C/C(=O)Nc1cc2c(Nc3ccc(F)c(Cl)c3)ncnc2cc1O[C@H]1CCOC1 [AFATINIB] | – | – | – | > 12.5 | 3.6 | Activity [13]: Active; Activity [14]: inactive
1.05 | 1.16 | 2.71 | > 12.5 | tde | COc1cc2c(Oc3ccc(NS(=O)(=O)c4cccc(-c5cccs5)c4)cc3F)ccnc2cc1OCCCN1CCN(C)CC1 | 3.92 | 5.03 | 4.52 | 4.03 | – | –
7.67 | > 16 | 0.005 | 0.039 | tde | COc1cc2c(Oc3ccc(NC(=O)c4c(C)n(C)n(-c5ccccc5)c4=O)cc3F)ccnc2cc1OCCCN1CCN(C)CC1 | 1.24 | 2.58 | 1.06 | 0.002 | 0.066 | inhibition [11]: Active; inhibition [12]: inactive
3.86 | 2.9 | 0.978 | > 12.5 | tde | COc1cc2c(Oc3ccc(NS(=O)(=O)c4cccc(-c5ccoc5)c4)cc3F)ccnc2cc1OCCCN1CCOCC1 | 8.21 | 4.17 | 8.93 | 4.46 | – | –
> 16 | > 16 | 0.007 | 0.17 | – | COc1cc2c(Oc3ccc(NC(=O)c4c(C)n(C)n(-c5ccccc5)c4=O)cc3F)ccnc2cc1OCCCN1CCOCC1 | 1.19 | 2.51 | 1.46 | 0.005 | 0.074 | inhibition [11]: Active; inhibition [12]: inactive
4.35 | 7.54 | 1.23 | > 12.5 | tde | COc1cc2c(Oc3ccc(NS(=O)(=O)c4ccc(-c5cnn(C)c5)cc4)cc3F)ccnc2cc1OCCCN1CCN(C)CC1 | > 10 | 5.9 | > 10 | 4.33 | – | –
